Data from ChEMBL document CHEMBL2016553, “Design and synthesis of 3-(4,5,6,7-tetrahydro-3H-imidazo[4,5-c]pyridin-2-yl)-1H-quinolin-2-ones as VEGFR-2 kinase inhibitors” (Bioorg Med Chem Lett, 2012).

Legend:
[1] = biological target: T1, Vascular endothelial growth factor receptor 2 (Homo sapiens, UniProt P35968); test: Inhibition of VEGFR-2 kinase
Method in brief: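 HTRF KinEASE assay with recombinant VEGFR-2 kinase domain. Enzyme, ATP and substrate levels were optimised per kit. TR-FRET signal read after detection reagents. IC50 from dose–response curves.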

[2] = biological target: T1, Vascular endothelial growth factor receptor 2; test: Inhibition of recombinant VEGFR-2 kinase domain by homogeneous time-resolved fluorescence assay
CYP2D6 = CYP2D6 (Homo sapiens, UniProt P10635); test: Inhibition of recombinant human CYP2D6 assessed as remaining activity at 10 uM after 20 mins by fluorescence assay; format: ADME; conditions: read-out: Activity
CYP2D6, sequence (P10635 whole entry): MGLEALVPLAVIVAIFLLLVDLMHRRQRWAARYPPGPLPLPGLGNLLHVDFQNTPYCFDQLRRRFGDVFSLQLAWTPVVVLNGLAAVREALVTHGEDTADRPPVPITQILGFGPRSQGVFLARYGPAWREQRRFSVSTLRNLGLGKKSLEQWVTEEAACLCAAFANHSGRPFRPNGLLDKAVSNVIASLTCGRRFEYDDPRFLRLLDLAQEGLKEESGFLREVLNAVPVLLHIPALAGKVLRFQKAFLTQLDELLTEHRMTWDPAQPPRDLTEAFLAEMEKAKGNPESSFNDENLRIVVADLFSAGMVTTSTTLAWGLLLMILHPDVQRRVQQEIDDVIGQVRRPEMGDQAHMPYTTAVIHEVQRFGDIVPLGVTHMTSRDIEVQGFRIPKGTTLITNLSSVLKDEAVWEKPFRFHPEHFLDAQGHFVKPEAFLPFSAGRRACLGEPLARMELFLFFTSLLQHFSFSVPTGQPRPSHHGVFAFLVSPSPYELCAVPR

CYP1A2 = biological target: T2, CYP1A2 (Homo sapiens, UniProt P05177); test: Inhibition of recombinant human CYP1A2 assessed as remaining activity at 10 uM after 20 mins by fluorescence assay; format: ADME; conditions: read-out: Activity
T2 sequence (P05177 whole entry): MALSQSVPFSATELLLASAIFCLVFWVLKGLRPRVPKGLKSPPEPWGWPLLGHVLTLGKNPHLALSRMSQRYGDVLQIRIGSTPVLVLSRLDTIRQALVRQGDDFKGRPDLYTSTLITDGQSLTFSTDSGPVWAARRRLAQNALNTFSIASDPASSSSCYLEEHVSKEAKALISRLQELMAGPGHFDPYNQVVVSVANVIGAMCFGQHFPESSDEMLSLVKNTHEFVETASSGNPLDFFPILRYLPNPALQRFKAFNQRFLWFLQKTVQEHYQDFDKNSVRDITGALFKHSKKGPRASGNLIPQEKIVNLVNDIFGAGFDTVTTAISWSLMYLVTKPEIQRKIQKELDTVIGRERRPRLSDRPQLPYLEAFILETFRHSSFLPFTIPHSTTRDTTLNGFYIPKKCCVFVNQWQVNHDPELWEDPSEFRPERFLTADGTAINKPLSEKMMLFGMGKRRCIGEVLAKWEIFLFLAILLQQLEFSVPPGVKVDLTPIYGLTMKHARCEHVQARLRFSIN

CYP3A4 = CYP3A4 (Homo sapiens, UniProt P08684); test: Inhibition of recombinant human CYP3A4 assessed as remaining activity at 10 uM after 20 mins by fluorescence assay; format: ADME; conditions: read-out: Activity
CYP3A4, sequence (P08684 whole entry): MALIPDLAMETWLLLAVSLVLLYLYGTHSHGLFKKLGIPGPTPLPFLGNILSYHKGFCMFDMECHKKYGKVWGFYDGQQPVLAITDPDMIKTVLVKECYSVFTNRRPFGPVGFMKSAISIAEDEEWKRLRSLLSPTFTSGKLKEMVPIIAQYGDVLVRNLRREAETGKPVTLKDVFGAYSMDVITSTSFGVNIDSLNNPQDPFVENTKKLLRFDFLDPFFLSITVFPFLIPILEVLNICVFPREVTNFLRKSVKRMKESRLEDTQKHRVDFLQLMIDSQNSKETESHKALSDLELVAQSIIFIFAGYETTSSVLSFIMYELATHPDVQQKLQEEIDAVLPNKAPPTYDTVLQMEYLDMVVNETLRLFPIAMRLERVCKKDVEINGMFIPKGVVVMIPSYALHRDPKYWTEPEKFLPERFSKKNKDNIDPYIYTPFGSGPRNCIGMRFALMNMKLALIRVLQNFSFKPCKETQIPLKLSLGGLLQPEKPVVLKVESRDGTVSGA

CYP2C19 = CYP2C19 (Homo sapiens, UniProt P33261); test: Inhibition of recombinant human CYP2C19 assessed as remaining activity at 10 uM after 20 mins by fluorescence assay; format: ADME; conditions: read-out: Activity
CYP2C19, sequence (P33261 whole entry): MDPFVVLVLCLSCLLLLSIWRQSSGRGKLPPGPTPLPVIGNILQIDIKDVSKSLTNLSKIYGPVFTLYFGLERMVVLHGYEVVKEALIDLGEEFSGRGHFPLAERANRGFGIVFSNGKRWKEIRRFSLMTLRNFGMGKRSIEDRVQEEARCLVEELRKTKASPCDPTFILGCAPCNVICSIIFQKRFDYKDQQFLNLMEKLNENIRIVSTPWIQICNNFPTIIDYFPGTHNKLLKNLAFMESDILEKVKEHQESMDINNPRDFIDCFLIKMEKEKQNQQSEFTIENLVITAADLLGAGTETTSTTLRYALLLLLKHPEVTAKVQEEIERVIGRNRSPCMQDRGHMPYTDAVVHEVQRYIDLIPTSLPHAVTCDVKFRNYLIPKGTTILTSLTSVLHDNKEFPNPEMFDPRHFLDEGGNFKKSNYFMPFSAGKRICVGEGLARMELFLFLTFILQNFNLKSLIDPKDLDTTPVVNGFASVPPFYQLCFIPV

[3] = Metabolic stability in human liver microsomes assessed as compound remaining at 10 uM after 30 mins by LC/MS/MS method; format: ADME, Microsome; conditions: read-out: Stability
CYP2C9 = CYP2C9 (Homo sapiens, UniProt P11712); test: Inhibition of recombinant human CYP2C9 assessed as remaining activity at 10 uM after 20 mins by fluorescence assay; format: ADME; conditions: read-out: Activity
CYP2C9, sequence (P11712 whole entry): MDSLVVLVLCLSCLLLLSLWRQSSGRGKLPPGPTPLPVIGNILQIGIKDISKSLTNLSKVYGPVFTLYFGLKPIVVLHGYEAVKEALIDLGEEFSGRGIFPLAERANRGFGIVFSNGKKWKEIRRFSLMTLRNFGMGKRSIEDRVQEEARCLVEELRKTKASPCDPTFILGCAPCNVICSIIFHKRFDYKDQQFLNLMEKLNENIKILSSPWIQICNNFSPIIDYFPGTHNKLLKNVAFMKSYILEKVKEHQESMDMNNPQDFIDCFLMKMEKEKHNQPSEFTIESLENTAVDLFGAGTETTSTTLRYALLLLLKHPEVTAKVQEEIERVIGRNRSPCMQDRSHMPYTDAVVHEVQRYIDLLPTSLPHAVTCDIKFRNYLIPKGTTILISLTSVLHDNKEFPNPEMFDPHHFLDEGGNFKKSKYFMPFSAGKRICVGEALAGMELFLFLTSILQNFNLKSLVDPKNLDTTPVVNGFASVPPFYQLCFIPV

HUVEC [4] = test: Antiproliferative activity against Vegf-stimulated HUVEC at 10 uM after 24 hrs by WST-1 assay relative to control; format: functional, Homo sapiens
Method in brief: (§1)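 Pooled HUVECs grown in 1:1 EBM-2 with EGM-2 supplements, used at passage eight or lower. Seeded at 10,000 cells/well on collagen type I-coated plates. After 24 h, treated 24 h with rhVEGF (20 ng/mL) plus compound. Proliferation read by Premix WST-1 assay.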

HUVEC [5] = test: Antiangiogenic activity in HUVEC assessed as tube formation at 10 uM after 16 to 18 hrs by microscopy relative to control; format: functional, Homo sapiens
Method in brief: (§2)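 Pooled HUVECs seeded at 40,000/well on wells coated with a 1:1 mix of Matrigel (10 mg/mL) and EBM-2/EGM-2 medium, coating set 1 h at 37 °C. Cells incubated 16–18 h, then fixed. Tube formation imaged by camera and quantified by image analysis.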

HUVEC [6] = test: Antiproliferative activity against Vegf-stimulated HUVEC at 1 uM after 24 hrs by WST-1 assay relative to control; format: functional, Homo sapiens; method in brief: as §1
HUVEC [7] = test: Antiproliferative activity against Vegf-stimulated HUVEC at 0.1 uM after 24 hrs by WST-1 assay relative to control; format: functional, Homo sapiens; method in brief: as §1
HUVEC [8] = test: Antiangiogenic activity in HUVEC assessed as tube formation at 1 uM after 16 to 18 hrs by microscopy relative to control; format: functional, Homo sapiens; method in brief: as §2
[9] = Metabolic stability in human liver microsomes assessed as compound remaining at 2 uM after 30 mins by LC/MS/MS method; format: ADME, Microsome; conditions: read-out: Stability
Method in brief: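 Human liver microsomes (0.5 mg/ml) in 100 mM potassium phosphate pH 7.4, test compound final 2 µM. Pre-incubated 5 min at 37 °C, then started with NADPH regenerating solution. Stopped at a single 30 min point with 3 volumes ice-cold acetonitrile containing imipramine (80 ng/ml) as internal standard. Samples vortexed, centrifuged and analysed by LC/MS/MS.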

T1 sequence (P35968 whole entry, the tested form may be a part): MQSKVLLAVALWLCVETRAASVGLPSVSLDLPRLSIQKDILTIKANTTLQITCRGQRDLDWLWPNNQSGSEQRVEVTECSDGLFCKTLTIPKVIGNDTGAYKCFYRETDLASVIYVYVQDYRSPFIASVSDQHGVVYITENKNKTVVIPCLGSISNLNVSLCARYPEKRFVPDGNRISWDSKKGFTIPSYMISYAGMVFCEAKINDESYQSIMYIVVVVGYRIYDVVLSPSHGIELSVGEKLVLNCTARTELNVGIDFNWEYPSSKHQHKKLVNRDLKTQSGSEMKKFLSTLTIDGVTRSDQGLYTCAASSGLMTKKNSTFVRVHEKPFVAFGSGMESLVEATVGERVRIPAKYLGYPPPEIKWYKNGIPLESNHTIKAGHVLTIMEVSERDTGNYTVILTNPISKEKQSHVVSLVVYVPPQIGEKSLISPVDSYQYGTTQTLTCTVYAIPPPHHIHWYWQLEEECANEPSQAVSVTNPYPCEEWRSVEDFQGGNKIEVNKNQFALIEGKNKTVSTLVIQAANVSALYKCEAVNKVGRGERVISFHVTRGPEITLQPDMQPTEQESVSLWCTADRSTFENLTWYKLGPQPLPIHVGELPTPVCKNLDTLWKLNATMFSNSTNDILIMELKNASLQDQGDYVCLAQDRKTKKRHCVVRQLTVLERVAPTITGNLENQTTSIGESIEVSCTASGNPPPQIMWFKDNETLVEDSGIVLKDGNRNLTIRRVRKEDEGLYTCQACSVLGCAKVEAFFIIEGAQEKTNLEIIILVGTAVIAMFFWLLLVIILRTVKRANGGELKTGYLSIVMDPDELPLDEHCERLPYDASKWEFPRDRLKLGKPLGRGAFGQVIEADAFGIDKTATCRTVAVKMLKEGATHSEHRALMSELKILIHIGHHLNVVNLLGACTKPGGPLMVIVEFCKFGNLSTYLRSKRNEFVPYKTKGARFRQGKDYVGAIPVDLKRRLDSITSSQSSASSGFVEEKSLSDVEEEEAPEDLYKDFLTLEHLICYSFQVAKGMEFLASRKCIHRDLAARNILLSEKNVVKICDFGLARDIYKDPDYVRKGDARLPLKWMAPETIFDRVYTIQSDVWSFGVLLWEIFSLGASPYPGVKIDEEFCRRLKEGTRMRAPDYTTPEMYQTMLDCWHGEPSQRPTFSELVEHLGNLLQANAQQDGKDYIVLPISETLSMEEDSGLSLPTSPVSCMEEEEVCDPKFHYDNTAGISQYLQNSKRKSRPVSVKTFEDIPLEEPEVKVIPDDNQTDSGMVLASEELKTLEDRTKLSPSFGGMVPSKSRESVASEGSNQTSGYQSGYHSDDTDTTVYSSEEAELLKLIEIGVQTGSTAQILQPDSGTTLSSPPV

Row | SMILES | IC50 [2] [nM] | other results
1 | O=C(c1cccnc1)N1CCc2nc(-c3cc4c(F)cccc4[nH]c3=O)[nH]c2C1 | 600 | –
2 | O=C(c1cccnc1)N1CCc2nc(-c3cc4cc(F)ccc4[nH]c3=O)[nH]c2C1 | 1 | activity at 20 min, 10 µM (CYP2D6): 67%; activity at 20 min, 10 µM (CYP1A2): 86%; activity at 20 min, 10 µM (CYP3A4): 83%; activity at 20 min, 10 µM (CYP2C19): 92%; remaining at 0.5 h, 10 µM [3]: 96%; activity at 20 min, 10 µM (CYP2C9): 99%
3 | O=C(c1ccncc1)N1CCc2nc(-c3cc4ccccc4[nH]c3=O)[nH]c2C1 | 200 | –
4 | O=C(c1ccncc1)N1CCc2nc(-c3cc4c(F)cccc4[nH]c3=O)[nH]c2C1 | 800 | –
5 | O=C(c1ccncc1)N1CCc2nc(-c3cc4cc(F)ccc4[nH]c3=O)[nH]c2C1 | 0.3 | activity at 20 min, 10 µM (CYP2D6): 90%; Activity (HUVEC [4]): 71%; Activity (HUVEC [5]): 62%; Activity (HUVEC [6]): 72%; activity at 20 min, 10 µM (CYP1A2): 96%; activity at 20 min, 10 µM (CYP3A4): 89%; activity at 20 min, 10 µM (CYP2C19): 77%; Activity (HUVEC [7]): 120%; remaining at 0.5 h, 10 µM [3]: 99%; activity at 20 min, 10 µM (CYP2C9): 53%; Activity (HUVEC [8]): 93%
6 | O=C(CN1CCOCC1)N1CCc2nc(-c3cc4c(F)cccc4[nH]c3=O)[nH]c2C1 | 1100 | –
7 | O=C(CN1CCOCC1)N1CCc2nc(-c3cc4cc(F)ccc4[nH]c3=O)[nH]c2C1 | 4.3 | –
8 | O=C(CN1CCOCC1)N1CCc2nc(-c3cc4cc(Cl)ccc4[nH]c3=O)[nH]c2C1 | 35 | –
9 | COc1ccc2[nH]c(=O)c(-c3nc4c([nH]3)CN(C(=O)CN3CCOCC3)CC4)cc2c1 | 760 | –
10 | CN1CCN(CC(=O)N2CCc3nc(-c4cc5c(F)cccc5[nH]c4=O)[nH]c3C2)CC1 | 1050 | –
11 | CN1CCN(CC(=O)N2CCc3nc(-c4cc5cc(Cl)ccc5[nH]c4=O)[nH]c3C2)CC1 | 19 | –
12 | O=C(CN1CCCCC1)N1CCc2nc(-c3cc4ccccc4[nH]c3=O)[nH]c2C1 | 16 | –
13 | O=C(CN1CCCCC1)N1CCc2nc(-c3cc4cc(F)ccc4[nH]c3=O)[nH]c2C1 | 8 | –
14 | COc1ccc2[nH]c(=O)c(-c3nc4c([nH]3)CN(C(=O)CN3CCCCC3)CC4)cc2c1 | 280 | –
15 | O=C(Cc1ccccn1)N1CCc2nc(-c3cc4cc(F)ccc4[nH]c3=O)[nH]c2C1 | 0.7 | –
16 | O=C(Cc1ccncc1)N1CCc2nc(-c3cc4cc(F)ccc4[nH]c3=O)[nH]c2C1 | 8.6 | activity at 20 min, 10 µM (CYP2D6): 21%; activity at 20 min, 10 µM (CYP1A2): 58%; activity at 20 min, 10 µM (CYP3A4): 33%; activity at 20 min, 10 µM (CYP2C19): 35%; remaining at 0.5 h, 10 µM [3]: 93%; activity at 20 min, 10 µM (CYP2C9): 28%
17 | COc1ccc(NC(=O)N2CCc3nc(-c4cc5ccccc5[nH]c4=O)[nH]c3C2)cc1 | 46 | –

The next lines start with results.

Row | IC50 [2] [nM] | SMILES | other results
18 | 1000 | CN1CCc2nc(-c3cc4ccccc4[nH]c3=O)[nH]c2C1 | IC50 [1]: 1000 nM
19 | 6000 | O=c1[nH]c2ccccc2cc1-c1nc2c([nH]1)CN(Cc1ccccc1)CC2 | –
20 | 600 | O=C(OCc1ccccc1)N1CCc2nc(-c3cc4ccccc4[nH]c3=O)[nH]c2C1 | –
21 | 5000 | O=c1[nH]c2ccccc2cc1-c1nc2c([nH]1)CN(C1CCNCC1)CC2 | –
22 | 200 | O=C(c1cccnc1)N1CCc2nc(-c3cc4ccccc4[nH]c3=O)[nH]c2C1 | –
23 | 1.3 | O=C(c1ccc(CN2CCCCC2)cc1)N1CCc2nc(-c3cc4ccccc4[nH]c3=O)[nH]c2C1 | –
24 | 4.9 | O=C(c1ccc(CN2CCCCC2)cc1)N1CCc2nc(-c3cc4cc(F)ccc4[nH]c3=O)[nH]c2C1 | activity at 20 min, 10 µM (CYP2D6): 100%; Activity (HUVEC [4]): 79%; Activity (HUVEC [5]): 99%; Activity (HUVEC [6]): 82%; activity at 20 min, 10 µM (CYP1A2): 89%; activity at 20 min, 10 µM (CYP3A4): 16%; activity at 20 min, 10 µM (CYP2C19): 100%; Activity (HUVEC [7]): 92.3%; remaining at 0.5 h, 2 µM [9]: 92%; activity at 20 min, 10 µM (CYP2C9): 94%; Activity (HUVEC [8]): 102%
25 | 300 | CCN(CC)CC(=O)N1CCc2nc(-c3cc4ccccc4[nH]c3=O)[nH]c2C1 | –
26 | 300 | O=C(CN1CCOCC1)N1CCc2nc(-c3cc4ccccc4[nH]c3=O)[nH]c2C1 | –
27 | 300 | CN1CCN(CC(=O)N2CCc3nc(-c4cc5ccccc5[nH]c4=O)[nH]c3C2)CC1 | –
28 | 13 | CN1CCN(CC(=O)N2CCc3nc(-c4cc5cc(F)ccc5[nH]c4=O)[nH]c3C2)CC1 | –
29 | 1100 | COc1ccc2[nH]c(=O)c(-c3nc4c([nH]3)CN(C(=O)CN3CCN(C)CC3)CC4)cc2c1 | –
30 | 740 | O=C(CN1CCCCC1)N1CCc2nc(-c3cc4c(F)cccc4[nH]c3=O)[nH]c2C1 | –
31 | 22 | O=C(CN1CCCCC1)N1CCc2nc(-c3cc4cc(Cl)ccc4[nH]c3=O)[nH]c2C1 | –
32 | 400 | O=C(CN1CCCC1)N1CCc2nc(-c3cc4ccccc4[nH]c3=O)[nH]c2C1 | –
33 | 1.3 | O=C(Cc1ccccn1)N1CCc2nc(-c3cc4ccccc4[nH]c3=O)[nH]c2C1 | –
34 | 6.7 | O=C(Cc1ccncc1)N1CCc2nc(-c3cc4ccccc4[nH]c3=O)[nH]c2C1 | –
35 | 0.5 | O=C(Cc1ccncc1)N1CCc2nc(-c3cc4cc(Cl)ccc4[nH]c3=O)[nH]c2C1 | –
36 | 2.1 | Cc1cccc(NC(=O)N2CCc3nc(-c4cc5ccccc5[nH]c4=O)[nH]c3C2)c1 | –
